Columns and labels:
[1] = Neurotoxicity was determined, 1 hr after oral dosing in rat.; type: toxicity, organism-based; conditions: in vivo
Procedure, shortened: (§1)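 Oral dosing in rats, with MES protection or neurotoxicity assessed at the stated time. ED50 or TD50 (mg/kg) given with 95% CI, slope and SE. Testing done by NINDS under its reported procedures.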

[2] = Protective index is the ratio of TD50 in neurotoxicity screen test and ED50 in MES screen test
[3] = Protective index is the ratio of TD50 and ED50 in maximal electroshock anticonvulsant screen test; type: functional
Procedure, shortened: (§2)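 Protection index is TD50/ED50, taken from intraperitoneal mouse data for the MES and scPTZ screens respectively, or from oral rat MES data.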

Mus musculus [4] = assay: Effective dose for protection against seizures induced in the maximal electroshock anticonvulsant screen test after intraperitoneal injection in mice; type: functional; conditions: ip
Procedure, shortened: (§3)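 Mice received compound intraperitoneally, with quantitative evaluation in the MES, scPTZ and neurotoxicity screens at the tabulated time. ED50 or TD50 (mg/kg) reported with 95% CI, slope and SE. Testing done by NINDS under its reported procedures.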

Rattus norvegicus [5] = assay: Effective dose for protection against seizures induced in the maximal electroshock anticonvulsant screen test 1 hr after oral dosing in rat; type: functional; procedure, shortened: as §1
Mus musculus [6] = assay: Ability to prevent seizures induced by subcutaneous injection of bicuculline, after 0.25 hr in mice; type: functional; conditions: sc
Procedure, shortened: (§4)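 Mice dosed intraperitoneally at various doses, then bicuculline 2.7 mg/kg given subcutaneously and protection noted. ED50 with 95% CI, slope and SE obtained using eight animals per dose; otherwise two, seven or eight mice per dose. Screening run by NINDS per its reported procedures.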

[7] = Protective index is the ratio of TD50 and ED50 in subcutaneous pentylenetetrazole screen test; type: functional; procedure, shortened: as §2
[8] = Neurotoxicity was determined, 0.25 hr after intraperitoneal injection in mice.; type: toxicity, organism-based; conditions: mouse, in vivo, ip; procedure, shortened: as §3
Mus musculus [9] = assay: Effective dose for protection against seizures induced in the subcutaneous pentylenetetrazole screen test in mice; type: functional; conditions: sc; procedure, shortened: as §3
Mus musculus [10] = assay: Ability to prevent seizures induced by subcutaneous injection of picrotoxin, after 0.25 hr in mice; type: functional; conditions: sc
Procedure, shortened: (§5)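 Mice received various intraperitoneal doses of compound, then subcutaneous picrotoxin at 2.5 mg/kg. Protection from seizures was scored. ED50 values use eight mice per dose and are given with 95% CI, slope and SE.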

[11] = Neurotoxicity was determined, 1 hr after oral dosing in rat; type: toxicity, organism-based; conditions: in vivo; procedure, shortened: as §1
Mus musculus [12] = assay: Ability to prevent seizures induced by subcutaneous injection of bicuculline, after 4 hr in mice; type: functional; conditions: sc; procedure, shortened: as §4
Rattus norvegicus [13] = assay: Neurotoxicity was determined, of 0.25, 0.5, 1, 2 and 4 h, after 300 mg/kg oral dosing in rat.; type: toxicity, organism-based; set-up: dose 300 mg/kg, route oral; conditions: in vivo
Procedure, shortened: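 Rats given 300 mg/kg orally and checked for neurotoxicity 0.25, 0.5, 1, 2 and 4 h later, using two animals per time point. Testing done by NINDS.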

Mus musculus [14] = assay: Ability to prevent seizures induced by subcutaneous injection of bicuculline, after 1 hr in mice; type: functional; conditions: sc; procedure, shortened: as §4
[15] = Toxic dose determined as neurotoxicity, 1 h after oral dosing in rat; type: toxicity, organism-based; conditions: in vivo; procedure, shortened: as §1
[16] = Toxic dose determined as neurotoxicity, 0.25 hr after intraperitoneal injection in mice.; type: toxicity, organism-based; conditions: mouse, in vivo, ip; procedure, shortened: as §3
Mus musculus [17] = assay: Ability to prevent seizures induced by subcutaneous injection of picrotoxin, after 1 hr in mice; type: functional; conditions: sc; procedure, shortened: as §5
[18] = Toxic dose determined as neurotoxicity, 0.25 hr after intraperitoneal injection in mice; type: toxicity, organism-based; conditions: mouse, in vivo, ip
Procedure, shortened: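 Mice received the compound by intraperitoneal injection, with the NINDS programme running the test by its reported procedures. Neurotoxicity was assessed at set times after dosing. TD50 is given in mg/kg with 95% CI, slope and SE.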

Rattus norvegicus [19] = assay: Ability to protect against seizures induced in the maximal electro shock (MES) screen,test1 hr after oral dosing in rat.; type: functional; procedure, shortened: as §1
[20] = Toxic dose determined neurotoxicity, 1 hr after oral dosing in rat; type: toxicity, organism-based; conditions: in vivo
Procedure, shortened: (§6)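 Rats were dosed orally, with the NINDS programme running the tests by its reported procedures. MES protection (ED50) and neurotoxicity (TD50) were measured at timed intervals after dosing. Each value is given as a dose-response ED50 or TD50 in mg/kg with 95% CI, slope and SE.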

Rattus norvegicus [21] = assay: Ability to protect against seizures induced in the maximal electro shock (MES) screen test 1 hr after oral dosing in rat; type: functional; procedure, shortened: as §6

SMILES | TD50 at 1 h [1] | Ratio [2] | Ratio [3] | ED50 (Mus musculus [4]) | ED50 (Rattus norvegicus [5]) | ED50 (Mus musculus [6]) | Ratio [7] | TD50 at 0.25 h [8] | ED50 (Mus musculus [9]) | ED50 (Mus musculus [10]) | other results
NC(=O)NN=C(c1ccccc1)c1ccccc1 [DIPHENYLSEMICARBAZONE] | 235 mg/kg | 10.3 | 1.91 | 47 mg/kg | 22.9 mg/kg | > 100 mg/kg | 1.18 | 89.7 mg/kg | 76.2 mg/kg | – | –
NC(=O)N/N=C/Cc1ccccc1 [PHENYLMETHYLSEMICARBAZONE] | > 500 mg/kg | > 11.7 | 2.63 | 45.5 mg/kg | 42.8 mg/kg | 59.6 mg/kg | 0.94 | 120 mg/kg | 128 mg/kg | > 150 mg/kg | –
NC(=O)N/N=C/c1ccc(Cl)cc1 | – | > 26.9 | 3.37 | 74.8 mg/kg | 18.6 mg/kg | > 300 mg/kg | 1.87 | 252 mg/kg | 135 mg/kg | 146 mg/kg | TD50 at 1 h [11]: > 500 mg/kg
CC(=NNC(N)=O)c1ccccc1 [PHENYL(METHYL)SEMICARBAZONE] | 268 mg/kg | 13.2 | 2.34 | 35.1 mg/kg | 20.2 mg/kg | > 100 mg/kg | 1.05 | 82.3 mg/kg | 78.5 mg/kg | 60.8 mg/kg | –
NC(=O)N/N=C/c1ccccc1Cl | > 500 mg/kg | > 12.9 | – | – | 38.8 mg/kg | – | – | – | – | – | –
NC(=O)N/N=C/CCc1ccccc1 [PHENYLETHYLSEMICARBAZONE] | 334 mg/kg | 9.16 | 1.54 | 47 mg/kg | 36.4 mg/kg | > 120 mg/kg | 0.92 | 72.3 mg/kg | 78.6 mg/kg | – | –
NC(=O)N/N=C/c1ccc(Cl)c(Cl)c1 | > 500 mg/kg | > 24.8 | > 3.43 | 146 mg/kg | 20.2 mg/kg | – | – | > 500 mg/kg | > 500 mg/kg | – | ED50 (Mus musculus [12]): > 500 mg/kg
NC(=O)N/N=C/c1c(Cl)cccc1Cl | 129 mg/kg | 2.18 | – | – | 59 mg/kg | – | – | – | – | – | –
NC(=S)N/N=C/c1ccccc1 [PHENYLTHIOSEMICARBAZONE] | > 200 mg/kg | > 15.6 | – | – | 12.8 mg/kg | – | – | – | – | – | –
NC(=O)N/N=C/c1ccc(Cl)cc1Cl | > 500 mg/kg | > 11.6 | – | – | 43.1 mg/kg | – | – | – | – | – | –
COc1ccc(/C=N/NC(N)=O)cc1 | – | – | – | – | – | – | – | – | – | – | TD50 (Rattus norvegicus [13]): No activity
C/C(=N\N=C(/N)S)c1ccccc1 [PHENYL(METHYL)THIOSEMICARBAZONE] | 73 mg/kg | 4.33 | – | – | 16.9 mg/kg | – | – | – | – | – | –
CCCC/C(=N\NC(N)=O)c1ccccc1 [PHENYL(BUTYL)SEMICARBAZONE] | > 500 mg/kg | > 8.41 | 1.81 | 58.3 mg/kg | 59.5 mg/kg | – | 0.97 | 106 mg/kg | 108 mg/kg | – | –
NC(=O)N/N=C/c1cccc(Cl)c1 | – | > 20.5 | > 5.53 | 90.4 mg/kg | 24.4 mg/kg | – | >2.82 | – | 177 mg/kg | – | ED50 (Mus musculus [14]): > 500 mg/kg; TD50 at 1 h [15]: > 500 mg/kg; TD50 at 0.25 h [16]: > 500 mg/kg; ED50 (Mus musculus [17]): 200 mg/kg
NC(=O)N/N=C\c1ccccc1 [PHENYLSEMICARBAZONE] | – | 11.3 | 2.93 | 69.7 mg/kg | – | 116 mg/kg | 1.6 | – | 127 mg/kg | 104 mg/kg | TD50 at 0.25 h [18]: 204 mg/kg; ED50 (Rattus norvegicus [19]): 22.5 mg/kg; TD50 at 1 h [11]: 254 mg/kg
C/C(=N/N=C(\N)S)c1ccc(Cl)cc1 [P-CHLOROPHENYL(METHYL)THIOSEMICARBAZONE] | – | 7.67 | 0.39 | 60.4 mg/kg | – | – | 0.34 | – | 69.6 mg/kg | – | TD50 at 0.25 h [18]: 23.8 mg/kg; TD50 at 1 h [20]: 119 mg/kg; ED50 (Rattus norvegicus [21]): 15.5 mg/kg
CC/C(=N\NC(N)=O)c1ccccc1 | 404 mg/kg | 12.3 | – | – | 32.8 mg/kg | > 100 mg/kg | – | – | – | 128 mg/kg | –
CC(C)/C(=N\NC(N)=O)c1ccccc1 | 245 mg/kg | 5.66 | – | – | 43.3 mg/kg | – | – | – | – | – | –
CCCCC/C(=N\NC(N)=O)c1ccccc1 | > 500 mg/kg | > 15.3 | – | – | 32.6 mg/kg | 363 mg/kg | – | – | – | 230 mg/kg | –
NC(=O)N/N=C/C=C/c1ccccc1 [PHENYLETHENYLSEMICARBAZONE] | > 500 mg/kg | > 43.5 | 2.01 | 48.9 mg/kg | 11.5 mg/kg | > 120 mg/kg | 1.16 | 98.2 mg/kg | 84.7 mg/kg | – | –

Source: ChEMBL document CHEMBL1126755, “Anticonvulsant activities of some arylsemicarbazones displaying potent oral activity in the maximal electroshock screen in rats accompanied by high protection indices” (J Med Chem, 1993)
